Compound activity from PubChem BioAssay.
NS3 helicase inh: inhibitors of HCV NS3 helicase, primary screen, biochemical, Cy5 molecular beacon fluorescence; NS3 helicase DNA unwinding; inhibition, % at 10.9 µM; actives 0.56% (n = 290,000);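 active means inhibition above the mean of all tested compounds plus 3 SD, set per campaign, cut at about 35% in these data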;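 further: 0% = DMSO wells and 100% = thioflavine S control wells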
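System: HCV NS3 helicase fragment; control set: DMSO and thioflavine S; technique: Cy5 fluorescence at 0 and 60 min, beacon hairpin quenching; reagent: beacon DNA duplex substrate plus ATP; replicates: singlicate; schedule: 1 h reaction at 25 °C, ATP-initiated; medium: MOPS buffer pH 6.5 with MgCl2, DTT, Tween20, BSA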
NSD2 inh: NSD2 histone methyltransferase inhibitors, primary screen, biochemical, AlphaScreen, single concentration, set 2 | Histone-lysine N-methyltransferase NSD2 (Homo sapiens), O96028 | NSD2 peptide methylation, 120 min | inhibition, % at 12.5 µM | actives 0.54% (n = 310,000) | AID 743445, 2014
CASP6 VEID inh: human caspase-6 inhibitors, primary screen, biochemical, VEID-R110 fluorescence, single point, set 2 | P55212 | purified caspase-6, Z-VEID-R110 cleavage fluorescence | inhibition, % at 12.5 µM | actives 0.53% (n = 350,000) | AID 686996, 2013;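 active means mean inhibition across replicates at least about 35%, with every replicate also reaching that limit, limit read from the data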;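 further: 0% = median of neutral control wells and 100% = no fluorescence left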
Target sequence (P55212 24-179 limits assumed): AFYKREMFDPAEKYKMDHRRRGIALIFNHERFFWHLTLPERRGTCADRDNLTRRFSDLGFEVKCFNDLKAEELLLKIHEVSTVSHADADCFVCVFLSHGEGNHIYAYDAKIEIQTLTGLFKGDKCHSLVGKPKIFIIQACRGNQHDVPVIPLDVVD
Target sequence (P55212 194-293 limits assumed): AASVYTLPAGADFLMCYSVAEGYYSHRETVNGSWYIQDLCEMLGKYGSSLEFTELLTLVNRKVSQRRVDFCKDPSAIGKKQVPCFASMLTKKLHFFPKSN
DNMT1 inh: human DNMT1 methyltransferase inhibitors, primary screen, biochemical, molecular beacon, fluorescence, HinP1I cleavage, uHTS | DNA (cytosine-5)-methyltransferase 1 (Homo sapiens), P26358 | inhibition (reported as % activation of signal), % at 10 µM | actives 0.83% (n = 360,000) | AID 588458, 2011
NS3 helicase cf: HCV NS3 helicase inhibitors, retest, confirmation, biochemical, Cy5 molecular beacon fluorescence, triplicate; NS3 helicase DNA unwinding; shares compounds with NS3 helicase inh; inhibition, % at 10.9 µM; AID 1943, 2009; actives 31% (n = 1,600);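 active means inhibition above the mean of all tested compounds plus 3 SD, cutoff set per campaign, cut at about 36% in these data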
FID counter trip: compounds displacing fluorescent DNA intercalator, artefact control for HCV NS3 helicase inhibitor project, biochemical, FID fluorescence, triplicate | shares compounds with NS3 helicase inh | DNA fluorescent intercalator displacement | inhibition, % at 7.9 µM | actives 4% (n = 1,600) | AID 1945, 2009; in the data active means inhibition above about 37%;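 further: 0% = vehicle and 100% = reference compound; higher means more displacement of ethidium bromide from the DNA hairpin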
DNA FID DR: compounds displacing fluorescent intercalator from DNA, dose response, counter-screen for HCV NS3 helicase inhibitor project, biochemical, fluorescence; fluorescent intercalator displacement from DNA; IC50, µM; 120 tested, under 10 active; shares compounds with NS3 helicase inh; call rule not given here
Numbers without * were called inactive. An excerpt weighted towards active compounds, which were near 1.5% of everything screened. Unless noted, no stated cut-off is given here; in the data, active means inhibition above about 50%; inactive means the rest.

What do the screens show for `Cc1nn(Cc2ccc(Cl)cc2)c(C)c1NC(=O)c1cc(-c2ccco2)on1`?
NS3 helicase inh: -4.5; NSD2 inh: -4.1; DNMT1 inh: -19.3

How did COc1cc(C=C(c2nc3ccccc3s2)c2nc3ccccc3s2)cc(OC)c1O do in these assays?
NS3 helicase inh: 38.6*; NSD2 inh: 4.7; DNMT1 inh: -31.8; NS3 helicase cf: -27.1; FID counter trip: -7.8

What do the screens show for `O=C(NC[C@@H]1CC[C@@H]2[C@@H](CN2Cc2cc(-c3ccccc3)on2)O1)c1ccc2c(c1)OCO2`?
CASP6 VEID inh: -0.3

What do the screens show for `CC(C(=O)Nc1nccs1)N1C(=O)C2CC=CCC2C1=O` (stereo not drawn)?
NS3 helicase inh: -4.0; NSD2 inh: -3.9; DNMT1 inh: 3.3

How did C[C@H](CO)N1C[C@H](C)[C@H](CN(C)C(=O)c2ccncc2)Oc2ncc(C#C[C@@H](C)O)cc2C1=O do in these assays?
CASP6 VEID inh: 0.8

What do the screens show for `CCOC(=O)/C=c1\s/c(=C\c2ccc(-c3ccccc3)cc2)c(=O)n1CC(=O)NCc1ccc2c(c1)OCO2`?
NS3 helicase inh: 5.6; NSD2 inh: 2.2; CASP6 VEID inh: -0.7; DNMT1 inh: -5.1

How did Cn1c(=O)c2ccccc2n(CC(=O)N2CCCc3ccccc32)c1=O do in these assays?
NS3 helicase inh: 37.3*; NSD2 inh: -1.8; CASP6 VEID inh: -0.4; DNMT1 inh: 0.2; NS3 helicase cf: -6.2; FID counter trip: -14.1

How did O=C(C1CCC1)N1CC2(C1)[C@H](c1ccccc1)[C@@H](CO)N2Cc1ccc(Cl)cc1 do in these assays?
CASP6 VEID inh: -3.4

How did CCc1nc(SCC(=O)Nc2c(C)nn(C)c2C)c2cnn(-c3ccccc3)c2n1 do in these assays?
NS3 helicase inh: -2.3

How did O=C(c1ccc2nc(-c3ccco3)c(-c3ccco3)nc2c1)N1CCN(c2ncccn2)CC1 do in these assays?
NS3 helicase inh: 52.8*; DNMT1 inh: 28.4; NS3 helicase cf: 83.6*; FID counter trip: 18.5; DNA FID DR: >79.4

How did Cc1cc(C(=O)Nc2cccc3c2O[C@@H](CN(C)CC2CCCCC2)[C@H](C)CN([C@H](C)CO)C3=O)n(C)n1 do in these assays?
CASP6 VEID inh: 1.3

What do the screens show for `Cc1ccc(F)c(NC(=S)Nc2cccc3ccccc23)c1`?
NS3 helicase inh: 51.6*; NSD2 inh: 0.3; CASP6 VEID inh: -2.1; DNMT1 inh: -12.5; NS3 helicase cf: 4.2; FID counter trip: 6.0

What do the screens show for `CCCCCCCCCc1nc2sc3c(c2c(=O)n1NC(=O)c1ccccc1[N+](=O)[O-])CC(C)(C)OC3`?
NS3 helicase inh: 37.4*; NSD2 inh: 4.2; CASP6 VEID inh: -1.7; DNMT1 inh: -10.1; NS3 helicase cf: 50.1*; FID counter trip: 3.6; DNA FID DR: >79.4

How did O=C(/C=C/c1cccs1)N1CCCCC1 do in these assays?
NS3 helicase inh: 6.6; NSD2 inh: -1.0; CASP6 VEID inh: -0.3; DNMT1 inh: 2.4

How did O=C(C1=C(O)C(=O)N(CC2CCCO2)C1c1ccc(Cl)cc1Cl)c1ccco1 (stereo not drawn) do in these assays?
NS3 helicase inh: 67.6*; NSD2 inh: -1.3; CASP6 VEID inh: -1.1; DNMT1 inh: -0.7; NS3 helicase cf: -3.0; FID counter trip: -21.1

What do the screens show for `COc1ccc(-c2cn(CC[C@H]3CC[C@@H](NC(=O)Nc4ccc(F)cc4)[C@H](CO)O3)nn2)cc1`?
CASP6 VEID inh: -0.1

How did CN(C)CC(=O)Nc1ccc2c(c1)[C@@H]1C[C@H](CC(=O)NC3CCCC3)O[C@H](CO)[C@@H]1O2 do in these assays?
CASP6 VEID inh: -2.4

How did S=C(Nc1cccc2ccccc12)Nc1cccc2ccccc12 do in these assays?
NSD2 inh: 0.6; CASP6 VEID inh: 0.6; DNMT1 inh: 16.4

What do the screens show for `S=C(Nc1ccc(N2CCOCC2)cc1)Nc1ccc2nc(-c3ccco3)c(-c3ccco3)nc2c1`?
NS3 helicase inh: 54.7*; NSD2 inh: 9.7; DNMT1 inh: -7.5; NS3 helicase cf: 17.7; FID counter trip: -4.0

How did O=C(c1ccco1)N(CCC(c1ccccc1)c1ccco1)Cc1ccccc1 (stereo not drawn) do in these assays?
NS3 helicase inh: 50.3*; NSD2 inh: 1.2; CASP6 VEID inh: -1.5; DNMT1 inh: 9.8; NS3 helicase cf: 21.4; FID counter trip: -19.5

How did CC(=O)c1ccc(OC(=O)/C=C/c2ccccc2)cc1 do in these assays?
NS3 helicase inh: 38.6*; NSD2 inh: -0.9; CASP6 VEID inh: -0.2; DNMT1 inh: 4.2; NS3 helicase cf: 1.8; FID counter trip: -1.7

What do the screens show for `CC(=O)NC(c1ccc(Cl)cc1Cl)c1ccc2cccnc2c1O` (stereo not drawn)?
NS3 helicase inh: 36.2*; NSD2 inh: 0.9; CASP6 VEID inh: -2.7; DNMT1 inh: 13.0; NS3 helicase cf: 12.9; FID counter trip: -16.0

Results for CCCCCOc1ccc(/C=c2\sc3nc(=O)c(-c4ccccc4)nn3c2=O)cc1OC ?
NS3 helicase inh: 43.0*; NSD2 inh: 1.8; CASP6 VEID inh: -0.7; DNMT1 inh: 4.7; NS3 helicase cf: 72.0*; FID counter trip: -20.2; DNA FID DR: >79.4

Results for CC(C)(C)c1ccc(C2C(C(=O)c3ccco3)=C(O)C(=O)N2CC2CCCO2)cc1 (stereo not drawn) ?
NS3 helicase inh: 37.5*; NSD2 inh: 0.1; CASP6 VEID inh: -1.0; DNMT1 inh: 0.4; NS3 helicase cf: 9.5; FID counter trip: -12.9

What do the screens show for `C[C@@H]1CCCCO[C@H](CN(C)C(=O)c2ccncc2)[C@H](C)CN([C@H](C)CO)C(=O)c2cc(NC(=O)C3CCCCC3)ccc2O1`?
CASP6 VEID inh: -1.6

What do the screens show for `Cc1ccc(S(=O)(=O)N(C)C[C@H]2OCCCC[C@H](C)Oc3ccc(NC(=O)Nc4ccc5c(c4)OCO5)cc3C(=O)N([C@@H](C)CO)C[C@H]2C)cc1`?
CASP6 VEID inh: 0.9

Results for Nc1c(C(=O)NCC2CCCO2)sc2nc3c(c(-c4ccco4)c12)CC/C3=C\c1ccco1 (stereo not drawn) ?
NS3 helicase inh: 50.6*; NSD2 inh: 12.1; CASP6 VEID inh: 41.7*; DNMT1 inh: 101.3*; NS3 helicase cf: 88.4*; FID counter trip: 19.0; DNA FID DR: >79.4

What do the screens show for `O=C(O)C1C2C=CC(C2)C1C(=O)Nc1ccc2c(c1)OCCO2` (stereo not drawn)?
NS3 helicase inh: -19.8; DNMT1 inh: -3.1

What do the screens show for `COc1ccc(C(NC(=O)/C=C\c2ccco2)c2ccc(OC)c(OC)c2)cc1` (stereo not drawn)?
NS3 helicase inh: 36.9*; NSD2 inh: -1.1; DNMT1 inh: -2.3; NS3 helicase cf: -10.1; FID counter trip: -34.7

What do the screens show for `Cn1c(=O)c2c(nc(N3CCCC3)n2CC(O)CO)n(C)c1=O` (stereo not drawn)?
NS3 helicase inh: 6.1; NSD2 inh: 0.0; DNMT1 inh: -1.5
